# Bioassay records (PubChem BioAssay)
# TAAR1 agonist = human TAAR1 agonists, primary screen, Fluo-8 calcium fluorescence, CHO RD-HGA16 cells; activation, % at 3 µM; hit rate 0.99% among 360,000; vehicle wells 0%, saturating PEA agonist 100%; AID 624467, 2012;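 active means activation above the mean activation of all test compounds in the run plus 3 SD, cut at about 38% in these data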
# Target sequence (Q96RJ0 whole entry, looked up): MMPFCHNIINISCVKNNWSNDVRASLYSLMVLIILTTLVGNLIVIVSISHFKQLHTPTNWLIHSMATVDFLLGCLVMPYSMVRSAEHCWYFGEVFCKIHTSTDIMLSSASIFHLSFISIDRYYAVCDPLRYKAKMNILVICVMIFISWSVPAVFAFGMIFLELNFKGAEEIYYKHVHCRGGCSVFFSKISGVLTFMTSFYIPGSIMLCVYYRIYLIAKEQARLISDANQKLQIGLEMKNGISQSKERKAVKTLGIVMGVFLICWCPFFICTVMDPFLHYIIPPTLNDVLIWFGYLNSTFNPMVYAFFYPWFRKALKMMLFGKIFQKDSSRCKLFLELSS
#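 System: CHO RD-HGA16 cells carrying human TAAR1 plus Gα16; Incubation: 17-24 h seeding, 75 min 37 °C dye, 30 min RT; Measured by: Fluo-8 fluorescence, 5 s baseline then 140 s kinetic read; Control set: DMSO and PEA EC100; Replication: single well for each compound.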
# TAAR1 antag = human TAAR1 antagonists, primary screen, Fluo-8 calcium fluorescence, CHO RD-HGA16 cells; Trace amine-associated receptor 1 (Homo sapiens), Q96RJ0; antagonist; inhibition, % at 3 µM; hit rate 1.5% among 360,000; AID 624466, 2012;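 active means inhibition above a per-plate cutoff, the mean inhibition of test compounds on that plate plus 3 SD, cut at about 49% in these data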;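 further: 0% = DMSO plus EC80 beta-PEA response and 100% = DMSO alone without agonist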
#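 Test system: CHO RD-HGA16 cells bearing hTAAR1 | Reagent: β-PEA, EC80 | Compound dosing: 3 µM, single point | Schedule: Dye loading 75 min at 37 °C, then 30 min room temperature | Signal: Calcium fluorescence with Fluo-8 | Evaluation: Percent inhibition of PEA-evoked calcium signal, max/basal emission ratio | Control set: DMSO-only wells and EC80 β-PEA-stimulated wells | Repeats: Singlicate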
# OX1R antag-1 = OX1R (HCRTR1) antagonists, primary screen, fluorescence, CHO/OX1R cells, Fluo-8 calcium, orexin A | Orexin/Hypocretin receptor type 1 (Homo sapiens), O43613 | Fluo-8 calcium fluorescence | inhibition, % at 5 µM | hit rate 0.43% among 330,000 | AID 434989, 2010;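 active means inhibition above its plate's threshold, mean inhibition of all tested compounds on the plate plus 3 SD, cut at about 37% in these data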;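 further: 0% = orexin A challenge wells and 100% = SB-334867-A antagonist wells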
# CHO parental Ca = ATP-evoked calcium signal inhibitors, parental CHO, primary screen, counter-screen for OX1R antagonist project, cell-based, fluorescence, Fluo-8 calcium dye. parental CHO-K1, ATP-induced calcium, Fluo-8 fluorescence. inhibition, % at 5.6 µM. hit rate 0.63% among 330,000. AID 463079, 2010;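 active means inhibition above that plate's mean sample inhibition plus 3 SD, cut at about 26% in these data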;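 further: 0% = ATP-challenged DMSO wells and 100% = DMSO wells without ATP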
#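 Measured by: calcium-sensitive Fluo-8 fluorescence / Test system: CHO parental line / Controls: ATP-challenged DMSO wells low, unchallenged DMSO wells high / Measure: % inhibition / Compound: single nominal dose of 5.6 µM per compound / Replicates: single well per compound, no replicates / Reagent: ATP as calcium-mobilizing challenge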
# GPR7 antagonist = GPR7 receptor antagonists, primary screen, cell-based, fluorescence, single concentration; hit rate 1.1% among 290,000; GPR7-expressing cells, fluorescence antagonist assay; inhibition, % at 4.4 µM; in the data active means inhibition above about 16%, passing the limit was not always enough;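 further: cells stimulated with the agonist NPW; 0% = agonist with vehicle and 100% = vehicle without agonist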
# Target sequence (P48145 whole entry, looked up): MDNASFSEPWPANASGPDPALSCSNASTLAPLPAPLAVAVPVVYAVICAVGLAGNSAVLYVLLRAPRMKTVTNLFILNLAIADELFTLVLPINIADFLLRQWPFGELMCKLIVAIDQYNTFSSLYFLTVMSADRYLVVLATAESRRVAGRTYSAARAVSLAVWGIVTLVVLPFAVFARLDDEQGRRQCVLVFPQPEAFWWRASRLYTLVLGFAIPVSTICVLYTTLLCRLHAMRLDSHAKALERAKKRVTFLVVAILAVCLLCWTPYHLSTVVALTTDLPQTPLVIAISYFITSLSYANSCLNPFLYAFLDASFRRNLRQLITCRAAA
# OX1R antag-2 = antagonists of human orexin 1 receptor (OX1R); Orexin/Hypocretin receptor type 1 (Homo sapiens), O43613; OX1R-expressing cells, FRET antagonist read-out; inhibition, % at 6.6 µM; hit rate 1.8% among 330,000; in the data active means inhibition mostly above about 38%, no sharp cut-off; inactive means mostly below about 40%;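 further: 0% = agonist challenge alone and 100% = reference antagonist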
# nonsel antag count = nonselective antagonists in TAAR1 counter-screen cells, counter-screen for hTAAR1 antagonist project, cell-based, fluorescence, calcium. shares compounds with TAAR1 antag. counterscreen cell line, antagonist mode. inhibition, % at 3 µM. hit rate 77% among 2,400; in the data active means inhibition above about 22%;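 further: CHO-Ga16 host cells stimulated with ATP at an EC80 level; 0% = agonist EC80 plus vehicle and 100% = vehicle without agonist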
# TAAR1 antag conf = human TAAR1 antagonists, retest of hits, confirmation, cell-based, fluorescence. TAAR1-expressing cells, fluorescence antagonist read-out. inhibition, % at 3 µM. shares compounds with TAAR1 antag. hit rate 40% among 2,400; in the data active means inhibition above about 49%;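 further: CHO-Ga16 host cells challenged with agonist PEA near its EC80; 0% = agonist at EC80 plus vehicle and 100% = vehicle with no agonist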
# Ga16 ag counter = calcium activation in Ga16-expressing cells, counter-screen for TAAR1 antagonist project, cell-based, fluorescence. shares compounds with TAAR1 antag. agonist counterscreen. activation, % at 3 µM. hit rate 18% among 2,400. AID 651953, 2012; in the data active means activation above about 12%;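 further: 0% = vehicle wells and 100% = saturating stimulus response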
# TAAR1 ag counter = TAAR1 activation by candidate antagonists – cell-based, fluorescence, counter-screen for TAAR1 antagonist project; shares compounds with TAAR1 antag; hTAAR1 cell line, agonist mode; activation, % at 3 µM; hit rate 2% among 2,400; in the data active means activation above about 37%;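 further: CHO cells stably expressing TAAR1 with calcium dye readout; 0% = DMSO vehicle and 100% = full agonist response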
# Starred values were filed as active, the others as inactive; . = no result shown. Shown are actives, neighbours in structure and some others; about 4.6% of the full set was active somewhere.
SMILES,TAAR1 agonist,TAAR1 antag,OX1R antag-1,CHO parental Ca,GPR7 antagonist,OX1R antag-2,nonsel antag count,TAAR1 antag conf,Ga16 ag counter,TAAR1 ag counter
Cc1cccc(C)c1NC(=O)c1ccc([N+](=O)[O-])s1,4,-10,-21,-5,2,46,.,.,.,.
C=CCN=C1NC(c2ccccc2)C(C(=O)OC)=C(C)N1Cc1ccccc1C(F)(F)F (centres undefined),10,-21,.,.,.,.,.,.,.,.
O=C(COC(=O)[C@@H]1CC(O)CN1S(=O)(=O)c1ccccc1[N+](=O)[O-])Nc1ccc2ccccc2c1 (some centres undefined),25,68*,0,1,4,12,41*,50*,16*,13
Cc1ccccc1NS(=O)(=O)c1nnc(NC(=O)c2ccc(Cl)cc2)s1,6,14,10,3,2,39,.,.,.,.
Cc1c(C(=O)Nc2cccc([N+](=O)[O-])c2)csc1-c1ccccc1,14,81*,9,-4,1,72*,37*,54*,4,-2
O=C(NC(Cc1ccccc1)C(=O)O)c1ccccc1 (centres undefined),3,-3,-5,-5,2,7,.,.,.,.
CC(=O)Nc1ccc(Nc2nc(-c3ccccc3)nc3ccccc23)cc1,21,59*,-19,4,-1,29,34*,56*,8,6
O=C1N/C(=C/c2ccc(Br)cc2)C(O)=C1C=NCc1ccccc1,0,105*,-11,-11,-9,11,2,1,0,3
CCCCn1c(O)c2n(c1=O)Cc1ccccc1N=C2c1ccc(C)cc1,1,-21,.,.,.,.,.,.,.,.
Cc1nn2c(C)c(C(=O)Nc3ccccc3)cnc2c1-c1ccccc1,14,58*,-35,-10,-16,5,25*,42,10,8
CCOc1cc(N2CCOCC2)c(OCC)cc1NC(=O)CSc1nnc(N)s1,-2,100*,-22,-16,.,9,7,-4,4,4
Cc1ccccc1C(=O)N1CCC[C@@H]1C(=O)N1CCC[C@H]1C(=O)NCc1ccccc1,0,-10,.,.,.,.,.,.,.,.
Cc1ccc2nc(-c3ccccc3)cc(C(=O)N(C)CC(=O)Nc3ccccc3Br)c2c1,7,61*,1,-31,.,17,31*,56*,9,7
C#CCOCCOCCOCCNc1nc(N2CCOCC2)nc(N2CCN(C(=O)[C@H](C)n3cc(CCC(=O)O)nn3)CC2)n1,12,107*,.,.,.,.,6,2,4,6
Cc1ccccc1-c1cc(C(=O)NCc2ccc(OC(F)(F)F)cc2)n(CC2CC(c3cccnc3)=NO2)n1 (centres undefined),16,70*,8,-4,.,5,36*,53*,7,11
O=C(NCc1ccco1)C(c1ccncc1)N(C(=O)Cc1cccs1)c1ccccc1 (centres undefined),4,3,-35,1,1,28,.,.,.,.
COc1cccc(N2CCN(C(=O)CC(C)(C)CC3=NS(=O)(=O)c4ccccc4N3)CC2)c1,17,72*,-1,15,-6,12,36*,59*,14*,16
CCOc1ccc(C(CC(=O)O)NC(=O)C(c2ccccc2)c2ccccc2)cc1OC (centres undefined),0,63*,-4,-9,.,8,-2,-5,4,1
COc1ccc(N2CCCC2=O)cc1S(=O)(=O)N1CCOCC1,0,-6,.,.,.,.,.,.,.,.
O=C(c1cnc(N2CCN(c3ncccn3)CC2)c2ccccc12)N1CCN(c2ncccn2)CC1,21,59*,-22,-6,-10,17,32*,49*,11,13
COc1ccc(-c2c(C#Cc3ccsc3)c3cc(-c4ccc(C(N)=O)cc4)ccc3n2C)cc1,5,102*,-20,-10,.,9,12,90*,0,0
C[C@H](CO)N1C[C@H](C)[C@H](CN(C)Cc2cccc(F)c2)Oc2ncc(C3=CCCC3)cc2C1=O,0,-14,.,.,.,.,.,.,.,.
COc1cccc(CNC(=O)C(C)n2ccc3cc(S(=O)(=O)N4CCCCCC4)ccc32)c1 (centres undefined),0,-2,-5,-6,4,12,.,.,.,.
Cc1cc(C)c(C)c(S(=O)(=O)N2CCN(C(=O)c3cc(=O)[nH]c4ccccc34)CC2)c1C,30,55*,-20,-1,11,24,34*,56*,13*,13
CCOC(=O)C1=C[C@@H](C(C)C)N(S(=O)(=O)c2ccc([N+](=O)[O-])cc2)[C@H]1c1ccccc1,-2,82*,.,.,.,.,25*,45,5,8
SMILES,TAAR1 agonist,TAAR1 antag,OX1R antag-1,CHO parental Ca,GPR7 antagonist,OX1R antag-2,nonsel antag count,TAAR1 antag conf,Ga16 ag counter,TAAR1 ag counter
Cc1ccc(C)c(N(CC(=O)Nc2ccccc2C(=O)NCc2ccco2)S(=O)(=O)c2ccccc2)c1,8,79*,-8,-11,-6,48,35*,58*,6,8
CCN(CC)C(=O)c1cccc(-c2csc(C(C)(O)c3ccc(OC)cc3)n2)c1 (centres undefined),16,86*,.,.,.,.,40*,60*,15*,17
COc1ccc(OC2C(=O)N(CCc3ccc(OC)c(OC)c3)C2c2ccc3c(c2)OCO3)cc1 (centres undefined),6,57*,-19,-4,3,20,22*,24,5,1
O=C(CC1CC1)Nc1ccc2c(c1)[C@@H]1C[C@H](CC(=O)NC3CCCC3)O[C@@H](CO)[C@@H]1O2,-1,86*,.,.,.,.,-6,5,1,5
Cc1ccc(C)c(N2CCN(C(=O)COc3cc(=O)n(C)c4ccccc34)CC2)c1,10,24,-20,-5,-10,10,.,.,.,.
Fc1ccccc1NC(=S)NCCc1ccc(Cl)cc1,0,1,.,.,-1,.,.,.,.,.
